How the values were obtained:
Format in all cases: tissue-based
Settings in all cases: Trachea
[1] = species on record: Cavia porcellus; assay: Antagonist activity at beta adrenergic receptor in guinea pig tracheal strips assessed as inhibition of 10^-7 M isoproterenol-induced tracheal relaxation incubated 1 hr prior to testing
Procedure, shortened: (§1)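 Guinea pig tracheal strips in 10-mL baths, precontracted with carbachol 10^-7 M. Two cumulative isoproterenol dose-response curves per strip: control, then a 1 h wash, then antagonist added 1 h before the second curve. Dose ratio is the antilog of the difference in −log molar isoproterenol ED50. Apparent K_B = [antagonist]/(dose ratio − 1), using three antagonist concentrations (Furchgott).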

[2] = species on record: Cavia porcellus; assay: Antagonist activity at beta adrenergic receptor in guinea pig tracheal strips assessed as inhibition of 10^-6 M isoproterenol-induced tracheal relaxation incubated 1 hr prior to testing; procedure, shortened: as §1
[3] = species on record: Cavia porcellus; assay: Antagonist activity at beta adrenergic receptor in guinea pig tracheal strips assessed as inhibition of 10^-5 M isoproterenol-induced tracheal relaxation incubated 1 hr prior to testing; procedure, shortened: as §1
[4] = species on record: Cavia porcellus; assay: Antagonist activity at beta adrenergic receptor in guinea pig tracheal strips assessed as inhibition of isoproterenol-induced tracheal relaxation incubated 1 hr prior to testing; procedure, shortened: as §1

Kb [1] [nM]	Kb [2] [nM]	Kb [3] [nM]	inhibition [4]	SMILES
34.8	37.9	101	Dose-dependent effect	C=CCOc1ccc(O)cc1OCC(O)CNC(C)C (stereo unspecified)
26.5	45.5	122	Dose-dependent effect	C=CCOc1cc(O)ccc1OCC(O)CNC(C)C (stereo unspecified)
2.61	5.81		Dose-dependent effect	C=CCOc1ccccc1OCC(O)CNC(C)C (stereo unspecified)

— ChEMBL document CHEMBL3244026, “Synthesis of 4'- and 5'-hydroxyoxprenolol:pharmacologically active ring-hydroxylated metabolites of oxprenolol” (J Med Chem, 1979)
